Laboratory results as given in ChEMBL document CHEMBL1132751, “Structure-activity relationships of trans-3,5-disubstituted pyrrolidinylthio-1beta-methylcarbapenems. Part 1: J-111,347 and related compounds” (2000).
In brackets after ≈: the same amount, converted by molar mass.

Experiments:
Type in all cases: functional
[1] = tested on: Staphylococcus epidermidis; assay: In vitro antibacterial activity was determined against methicillin-resistant Staphylococcus epidermidis MB5181.
In short: (§1)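 Minimum inhibitory concentration determined by agar dilution. The S. aureus pMS520/Smith and S. epidermidis MB5181 strains are methicillin-resistant isolates.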

[2] = tested on: Staphylococcus aureus; assay: In vitro antibacterial activity was determined against Staphylococcus aureus 209P NIHJ JCI.
[3] = tested on: Staphylococcus aureus; assay: In vitro antibacterial activity was determined against methicillin-resistant Staphylococcus aureus pMS520/Smith.; in short: as §1
[4] = tested on: Pseudomonas aeruginosa; assay: In vitro antibacterial activity was determined against Pseudomonas aeruginosa AK109.
[5] = tested on: Escherichia coli; assay: In vitro antibacterial activity was determined against Escherichia coli NIHJ JC2.
[6] = tested on: Pseudomonas aeruginosa; assay: In vitro antibacterial activity was determined against ceftazidime- resistant Pseudomonas aeruginosa AKR17.; in short: as §1
[7] = tested on: Staphylococcus aureus; assay: TIn vitro antibacterial activity against methicillin-resistant Staphylococcus aureus pMS520/Smith.; in short: as §1

SMILES | MIC [1] | MIC [2] | MIC [3] | MIC [4] | MIC [5] | MIC [6] | MIC [7]
C[C@@H](O)[C@H]1C(=O)N2C(C(=O)O)=C(S[C@@H]3CN[C@H](CNc4ccccc4)C3)[C@H](C)[C@H]12 | 6.25 mg/L (≈ 15 µM) | < 0.006 mg/L | 12.5 mg/L (≈ 29.9 µM) | 12.5 mg/L (≈ 29.9 µM) | 0.05 mg/L (≈ 0.12 µM) | 25 mg/L (≈ 59.9 µM) | –
C[C@@H](O)[C@H]1C(=O)N2C(C(=O)O)=C(S[C@@H]3CN[C@H](COc4ccc(CN)cc4)C3)[C@H](C)[C@H]12 | 6.25 mg/L (≈ 14 µM) | < 0.006 mg/L | 3.13 mg/L (≈ 6.99 µM) | 1.56 mg/L (≈ 3.49 µM) | 0.025 mg/L (≈ 0.0559 µM) | 12.5 mg/L (≈ 27.9 µM) | –
C[C@@H](O)[C@H]1C(=O)N2C(C(=O)O)=C(S[C@@H]3CN[C@H](CCc4ccccc4)C3)[C@H](C)[C@H]12 | 3.13 mg/L (≈ 7.51 µM) | < 0.006 mg/L | 6.25 mg/L (≈ 15 µM) | 25 mg/L (≈ 60 µM) | 0.05 mg/L (≈ 0.12 µM) | > 50 mg/L | –
C[C@@H](O)[C@H]1C(=O)N2C(C(=O)O)=C(S[C@@H]3CN[C@@H](CSc4ccc(CN)cc4)C3)[C@H](C)[C@H]12 | 3.13 mg/L (≈ 6.75 µM) | < 0.006 mg/L | 3.13 mg/L (≈ 6.75 µM) | 1.56 mg/L (≈ 3.36 µM) | 0.05 mg/L (≈ 0.108 µM) | 12.5 mg/L (≈ 27 µM) | –
C[C@@H](O)[C@H]1C(=O)N2C(C(=O)O)=C(S[C@@H]3CN[C@@H](c4ccc(CN)cc4)C3)[C@H](C)[C@H]12 | 1.56 mg/L (≈ 3.74 µM) | < 0.006 mg/L | 0.78 mg/L (≈ 1.87 µM) | 0.39 mg/L (≈ 0.934 µM) | 0.025 mg/L (≈ 0.0599 µM) | 3.13 mg/L (≈ 7.5 µM) | –
C[C@@H](O)[C@H]1C(=O)N2C(C(=O)O)=C(S[C@@H]3CN[C@H](COc4ccccc4)C3)[C@H](C)[C@H]12 | 25 mg/L (≈ 59.7 µM) | 0.012 mg/L (≈ 0.0287 µM) | 25 mg/L (≈ 59.7 µM) | 25 mg/L (≈ 59.7 µM) | 0.39 mg/L (≈ 0.932 µM) | > 50 mg/L | –
C[C@@H](O)[C@H]1C(=O)N2C(C(=O)O)=C(S[C@@H]3CN[C@H](CSc4ccc(CN)cc4)C3)[C@H](C)[C@H]12 | 3.13 mg/L (≈ 6.75 µM) | < 0.006 mg/L | 1.56 mg/L (≈ 3.36 µM) | 0.78 mg/L (≈ 1.68 µM) | 0.025 mg/L (≈ 0.0539 µM) | 3.13 mg/L (≈ 6.75 µM) | –
C[C@@H](O)[C@H]1C(=O)N2C(C(=O)O)=C(S[C@@H]3CN[C@@H](Cc4ccc(CN)cc4)C3)[C@H](C)[C@H]12 | 12.5 mg/L (≈ 29 µM) | 0.05 mg/L (≈ 0.116 µM) | 12.5 mg/L (≈ 29 µM) | 25 mg/L (≈ 57.9 µM) | 0.39 mg/L (≈ 0.904 µM) | > 100 mg/L | –
C[C@@H](O)[C@H]1C(=O)N2C(C(=O)O)=C(S[C@@H]3CN[C@H](Cc4ccc(CN)cc4)C3)[C@H](C)[C@H]12 | 3.13 mg/L (≈ 7.25 µM) | < 0.006 mg/L | 3.13 mg/L (≈ 7.25 µM) | 0.39 mg/L (≈ 0.904 µM) | 0.025 mg/L (≈ 0.0579 µM) | 6.25 mg/L (≈ 14.5 µM) | –
C[C@@H](O)[C@H]1C(=O)N2C(C(=O)O)=C(S[C@@H]3CN[C@H](Cc4ccccc4)C3)[C@H](C)[C@H]12 | 3.13 mg/L (≈ 7.78 µM) | < 0.006 mg/L | 6.25 mg/L (≈ 15.5 µM) | 25 mg/L (≈ 62.1 µM) | 0.1 mg/L (≈ 0.248 µM) | > 50 mg/L | –
C[C@@H](O)[C@H]1C(=O)N2C(C(=O)O)=C(S[C@@H]3CN[C@H](CSc4ccccc4)C3)[C@H](C)[C@H]12 | 3.13 mg/L (≈ 7.2 µM) | < 0.006 mg/L | 6.25 mg/L (≈ 14.4 µM) | 50 mg/L (≈ 115 µM) | 0.1 mg/L (≈ 0.23 µM) | 50 mg/L (≈ 115 µM) | –
C[C@@H](O)[C@H]1C(=O)N2C(C(=O)O)=C(S[C@@H]3CN[C@H](CCc4ccc(CN)cc4)C3)[C@H](C)[C@H]12 | 25 mg/L (≈ 56.1 µM) | < 0.006 mg/L | 3.13 mg/L (≈ 7.02 µM) | 0.78 mg/L (≈ 1.75 µM) | 0.025 mg/L (≈ 0.0561 µM) | 6.25 mg/L (≈ 14 µM) | –
C[C@@H](O)[C@H]1C(=O)N2C(C(=O)O)=C(S[C@@H]3CN[C@H](c4ccc(CN)cc4)C3)[C@H](C)[C@H]12 | 3.13 mg/L (≈ 7.5 µM) | < 0.006 mg/L | – | 0.78 mg/L (≈ 1.87 µM) | 0.025 mg/L (≈ 0.0599 µM) | 6.25 mg/L (≈ 15 µM) | 1.56 mg/L (≈ 3.74 µM)
C[C@@H](O)[C@H]1C(=O)N2C(C(=O)O)=C(S[C@@H]3CN[C@H](CNc4ccc(CN)cc4)C3)[C@H](C)[C@H]12 | 6.25 mg/L (≈ 14 µM) | < 0.006 mg/L | 3.13 mg/L (≈ 7.01 µM) | 1.56 mg/L (≈ 3.49 µM) | 0.025 mg/L (≈ 0.056 µM) | 12.5 mg/L (≈ 28 µM) | –
C[C@@H](O)[C@H]1C(=O)N2C(C(=O)O)=C(SCCNC=N)C[C@H]12.O | 50 mg/L | < 0.006 mg/L | 50 mg/L | 1.56 mg/L | 0.01 mg/L | 3.13 mg/L | –
CN[C@H](CC(C)C)C(=O)N[C@H]1C(=O)N[C@@H](CC(N)=O)C(=O)N[C@H]2C(=O)N[C@H]3C(=O)N[C@H](C(=O)N[C@H](C(=O)O)c4cc(O)cc(O)c4-c4cc3ccc4O)[C@H](O)c3ccc(c(Cl)c3)Oc3cc2cc(c3O[C@@H]2O[C@H](CO)[C@@H](O)[C@H](O)[C@H]2O[C@H]2C[C@](C)(N)[C@H](O)[C@H](C)O2)Oc2ccc(cc2Cl)[C@H]1O [VANCOMYCIN] | – | – | 0.78 mg/L (≈ 0.538 µM) | > 100 mg/L | > 100 mg/L | > 100 mg/L | –
